According to ChEMBL document CHEMBL4371006, “Discovery of N-[4-(Quinolin-4-yloxy)phenyl]benzenesulfonamides as Novel AXL Kinase Inhibitors” (J Med Chem, 2018):
Calls of active or inactive are those of the source. The rule behind the calls is not given here.

Legend:
[1] = biological target: Fibroblast growth factor receptor 3 (Homo sapiens) (UniProt P22607); experiment: Inhibition of FGFR3 (unknown origin) using fluorescence labeled peptide as substrate at 10 uM by IMAP assay
Outline: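 IMAP fluorescence-polarization kinase assay at 10 µmol/L compound, run in triplicate by a contract lab. A fluorescently labeled substrate peptide is phosphorylated, then nanoparticles carrying trivalent metal bind the phosphopeptide and slow its rotation. Read-out is fluorescence polarization, expressed as percent inhibition.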

[2] = biological target: Receptor-type tyrosine-protein kinase FLT3 (Homo sapiens) (UniProt P36888); experiment: Inhibition of FLT3 (unknown origin) using biotinylated peptide as substrate at 10 uM by TR-FRET assay
[3] = biological target: Receptor tyrosine-protein kinase erbB-2 (Homo sapiens) (UniProt P04626); experiment: Inhibition of ERBB2 (unknown origin) using biotinylated peptide as substrate at 10 uM by TR-FRET assay
Outline: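 HTRF (TR-FRET) kinase assay at 10 µmol/L compound, in triplicate. A biotinylated kinase-specific peptide is phosphorylated. Detection uses a europium cryptate-labeled anti-phospho-residue antibody as donor and XL665-streptavidin as acceptor. Result is percent inhibition.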

[4] = biological target: Receptor tyrosine-protein kinase erbB-2 (Homo sapiens) (UniProt P04626); experiment: Binding affinity to ERBB2 (unknown origin) at 10 uM
Outline: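 HTRF kinase assay for HER2 at 10 µM compound, triplicate: biotinylated peptide phosphorylated, detected by europium cryptate anti-phospho antibody and streptavidin-XL665 TR-FRET; percent inhibition.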

[5] = biological target: Tyrosine-protein kinase SYK (Homo sapiens) (UniProt P43405); experiment: Inhibition of SYK (unknown origin) using fluorescence labeled peptide as substrate at 10 uM by IMAP assay
Outline: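 Kinase selectivity profiling, run by a contract lab, with the test compound at 10 µmol/L in triplicate. In the IMAP format, the kinase phosphorylates a fluorescently labelled substrate peptide in solution. A binding solution of trivalent metal-based nanoparticles is then added to capture the phosphopeptide, and the drop in rotational speed is read as fluorescence polarization. Results are given as percent inhibition of each kinase.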

[6] = biological target: Receptor tyrosine-protein kinase erbB-2 (Homo sapiens) (UniProt P04626); experiment: Inhibition of ERBB2 (unknown origin) using biotinylated peptide as substrate at 10 uM by TR-FRET assay
[7] = biological target: Proto-oncogene tyrosine-protein kinase receptor Ret (Homo sapiens) (UniProt P07949); experiment: Inhibition of RET (unknown origin) using fluorescently-labeled peptide as substrate at 10 uM by IMAP fluorescence polarization assay
[8] = biological target: Tyrosine-protein kinase CSK (Homo sapiens, UniProt P41240); experiment: Inhibition of CSK (unknown origin) using fluorescently-labeled peptide as substrate at 10 uM by IMAP fluorescence polarization assay
[9] = biological target: T1, Hepatocyte growth factor receptor (Homo sapiens, UniProt P08581); experiment: Binding affinity to c-MET in SILAC-labeled human MDA-MB-231 cells lysate by mass spectrometry based kinAffinity assay; assay type: subcellular
Outline: (§1)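 MDA-MB-231 lysate applied to KinAffinity matrix of immobilized broadband kinase inhibitors at graded densities to obtain BC50 per target. Competition then run with increasing free compound to give CC50; Kd derived by Cheng-Prusoff. Two competition experiments in parallel to check equilibrium, one with lysate pre-incubated with compound before adding matrix. Quantitation by mass spectrometry.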

[10] = biological target: Mitogen-activated protein kinase kinase kinase 3 (Homo sapiens, UniProt Q99759); experiment: Binding affinity to MAP3K3 in SILAC-labeled human MDA-MB-231 cells lysate by mass spectrometry based kinAffinity assay; assay type: subcellular
Outline: (§2)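 Chemical proteomics: MDA-MB-231 lysate bound to matrix of immobilized broad kinase inhibitors at several densities (BC50), then competed with increasing free compound (CC50); proteins quantified by mass spectrometry, Kd via Cheng-Prusoff. Two competition formats run in parallel to check equilibrium.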

[11] = biological target: MAP/microtubule affinity-regulating kinase 4 (Homo sapiens, UniProt Q96L34); experiment: Binding affinity to MARK4 in SILAC-labeled human MDA-MB-231 cells lysate by mass spectrometry based kinAffinity assay; assay type: subcellular; outline: as §2
[12] = biological target: Cyclin-dependent kinase 18 (Homo sapiens, UniProt Q07002); experiment: Binding affinity to PCTK3 in SILAC-labeled human MDA-MB-231 cells lysate by mass spectrometry based kinAffinity assay; assay type: subcellular; outline: as §1
MDA-MB-231 = experiment: Antimetastatic activity against human MDA-MB-231 cells xenografted in mouse assessed as reduction in lung metastasis at 30 mg/kg, ip bid measured 3 times per week starting at day 12 by hematoxylin and eosin staining based assay relative to control; assay type: functional; set-up: scale not given: the % may be the effect or the level left
Outline: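 Female SCID/Beige mice inoculated with 2 x 10^6 MDA-MB-231 cells in HBSS:Matrigel (1:1) into third mammary fat pad under ketamine/xylazine. Test agent 30 mg/kg ip twice daily (12 h apart) in PEG400/H2O 70:30, or paclitaxel 10 mg/kg iv three times weekly; 10 mice/group. Tumors measured three times weekly from day 12; lungs and lymph nodes excised, formalin-fixed, nodes H&E-scored (mean ± SEM).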

[13] = biological target: T1, Hepatocyte growth factor receptor; experiment: Binding affinity to MET in SILAC-labeled human MDA-MB-231 cells lysate by mass spectrometry based kinAffinity assay; assay type: subcellular; outline: as §2
TGF-beta receptor type-1 = TGF-beta receptor type-1 (Homo sapiens, UniProt P36897); experiment: Binding affinity to TGFBR1 in SILAC-labeled human MDA-MB-231 cells lysate by mass spectrometry based kinAffinity assay; assay type: subcellular; outline: as §1
[14] = biological target: TANK-binding kinase 1-binding protein 1 (Homo sapiens, UniProt A7MCY6); experiment: Binding affinity to TBKBP1 in SILAC-labeled human MDA-MB-231 cells lysate by mass spectrometry based kinAffinity assay; assay type: subcellular; outline: as §1
LIM domain kinase 2 = LIM domain kinase 2 (Homo sapiens, UniProt P53671); experiment: Binding affinity to LIMK2 in SILAC-labeled human MDA-MB-231 cells lysate by mass spectrometry based kinAffinity assay; assay type: subcellular; outline: as §2
[15] = biological target: 5-azacytidine-induced protein 2 (Homo sapiens, UniProt Q9H6S1); experiment: Binding affinity to AZI2 in SILAC-labeled human MDA-MB-231 cells lysate by mass spectrometry based kinAffinity assay; assay type: subcellular; outline: as §2
[16] = biological target: Serine/threonine-protein kinase TBK1 (Homo sapiens, UniProt Q9UHD2); experiment: Binding affinity to TBK1 in SILAC-labeled human MDA-MB-231 cells lysate by mass spectrometry based kinAffinity assay; assay type: subcellular; outline: as §1
[17] = biological target: Protein-tyrosine kinase 2-beta (Homo sapiens, UniProt Q14289); experiment: Binding affinity to PYK2 in SILAC-labeled human MDA-MB-231 cells lysate by mass spectrometry based kinAffinity assay; assay type: subcellular; outline: as §1
[18] = biological target: Serine/threonine-protein kinase SIK3 (Homo sapiens, UniProt Q9Y2K2); experiment: Binding affinity to QSK in SILAC-labeled human MDA-MB-231 cells lysate by mass spectrometry based kinAffinity assay; assay type: subcellular; outline: as §1
[19] = Toxicity in mouse allografted with AXL expressing mouse MXT cells assessed as morbidity at 15 mg/kg, ip qd administered 21 consecutive days; assay type: organism-based; settings: in vivo
[20] = Antitumor activity against AXL expressing mouse MXT cells allografted in mouse assessed as reduction in tumor size at 15 mg/kg, ip qd administered 21 consecutive days relative to control; assay type: functional; set-up: scale not given: the % may be the effect or the level left
Outline: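 MXT mammary tumor cells implanted subcutaneously, grown to about 125 mm3, then dosed ip once daily for 21 consecutive days at 5 or 15 mg/kg vs vehicle, 7 animals/group; tumor size compared with vehicle after 3 weeks, survival also recorded.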

Sequence of Receptor tyrosine-protein kinase erbB-2 (Homo sapiens) (P04626 whole entry): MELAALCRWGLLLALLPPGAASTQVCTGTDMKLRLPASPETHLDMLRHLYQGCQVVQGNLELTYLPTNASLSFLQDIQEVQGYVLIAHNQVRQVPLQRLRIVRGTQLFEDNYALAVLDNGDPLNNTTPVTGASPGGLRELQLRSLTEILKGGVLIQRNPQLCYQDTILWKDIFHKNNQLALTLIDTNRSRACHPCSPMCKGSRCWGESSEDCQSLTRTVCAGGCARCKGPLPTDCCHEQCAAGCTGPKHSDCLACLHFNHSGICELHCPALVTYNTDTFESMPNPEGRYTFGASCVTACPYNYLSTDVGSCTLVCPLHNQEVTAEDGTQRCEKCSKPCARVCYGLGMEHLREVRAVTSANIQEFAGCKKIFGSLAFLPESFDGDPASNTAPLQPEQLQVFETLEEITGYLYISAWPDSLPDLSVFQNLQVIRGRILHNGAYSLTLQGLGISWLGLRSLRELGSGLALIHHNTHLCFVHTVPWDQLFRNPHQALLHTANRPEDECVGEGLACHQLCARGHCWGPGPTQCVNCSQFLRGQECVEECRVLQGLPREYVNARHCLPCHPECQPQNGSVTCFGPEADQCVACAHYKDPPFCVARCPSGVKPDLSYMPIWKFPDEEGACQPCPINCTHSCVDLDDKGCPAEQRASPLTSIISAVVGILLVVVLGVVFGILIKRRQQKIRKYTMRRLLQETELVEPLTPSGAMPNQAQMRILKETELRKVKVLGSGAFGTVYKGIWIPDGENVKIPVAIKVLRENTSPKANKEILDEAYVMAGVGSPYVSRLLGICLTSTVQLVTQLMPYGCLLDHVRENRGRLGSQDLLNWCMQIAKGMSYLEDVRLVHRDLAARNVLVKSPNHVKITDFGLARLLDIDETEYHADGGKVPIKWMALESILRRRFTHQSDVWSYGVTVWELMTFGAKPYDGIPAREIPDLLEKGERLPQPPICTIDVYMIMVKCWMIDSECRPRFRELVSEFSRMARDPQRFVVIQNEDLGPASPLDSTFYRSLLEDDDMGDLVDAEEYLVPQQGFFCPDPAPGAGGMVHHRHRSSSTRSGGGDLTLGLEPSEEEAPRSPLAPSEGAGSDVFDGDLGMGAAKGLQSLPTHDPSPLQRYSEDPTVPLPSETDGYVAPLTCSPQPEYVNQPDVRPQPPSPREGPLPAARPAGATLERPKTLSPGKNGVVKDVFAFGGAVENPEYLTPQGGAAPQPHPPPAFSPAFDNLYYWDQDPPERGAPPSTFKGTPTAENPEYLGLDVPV
T1 sequence (P08581 whole entry): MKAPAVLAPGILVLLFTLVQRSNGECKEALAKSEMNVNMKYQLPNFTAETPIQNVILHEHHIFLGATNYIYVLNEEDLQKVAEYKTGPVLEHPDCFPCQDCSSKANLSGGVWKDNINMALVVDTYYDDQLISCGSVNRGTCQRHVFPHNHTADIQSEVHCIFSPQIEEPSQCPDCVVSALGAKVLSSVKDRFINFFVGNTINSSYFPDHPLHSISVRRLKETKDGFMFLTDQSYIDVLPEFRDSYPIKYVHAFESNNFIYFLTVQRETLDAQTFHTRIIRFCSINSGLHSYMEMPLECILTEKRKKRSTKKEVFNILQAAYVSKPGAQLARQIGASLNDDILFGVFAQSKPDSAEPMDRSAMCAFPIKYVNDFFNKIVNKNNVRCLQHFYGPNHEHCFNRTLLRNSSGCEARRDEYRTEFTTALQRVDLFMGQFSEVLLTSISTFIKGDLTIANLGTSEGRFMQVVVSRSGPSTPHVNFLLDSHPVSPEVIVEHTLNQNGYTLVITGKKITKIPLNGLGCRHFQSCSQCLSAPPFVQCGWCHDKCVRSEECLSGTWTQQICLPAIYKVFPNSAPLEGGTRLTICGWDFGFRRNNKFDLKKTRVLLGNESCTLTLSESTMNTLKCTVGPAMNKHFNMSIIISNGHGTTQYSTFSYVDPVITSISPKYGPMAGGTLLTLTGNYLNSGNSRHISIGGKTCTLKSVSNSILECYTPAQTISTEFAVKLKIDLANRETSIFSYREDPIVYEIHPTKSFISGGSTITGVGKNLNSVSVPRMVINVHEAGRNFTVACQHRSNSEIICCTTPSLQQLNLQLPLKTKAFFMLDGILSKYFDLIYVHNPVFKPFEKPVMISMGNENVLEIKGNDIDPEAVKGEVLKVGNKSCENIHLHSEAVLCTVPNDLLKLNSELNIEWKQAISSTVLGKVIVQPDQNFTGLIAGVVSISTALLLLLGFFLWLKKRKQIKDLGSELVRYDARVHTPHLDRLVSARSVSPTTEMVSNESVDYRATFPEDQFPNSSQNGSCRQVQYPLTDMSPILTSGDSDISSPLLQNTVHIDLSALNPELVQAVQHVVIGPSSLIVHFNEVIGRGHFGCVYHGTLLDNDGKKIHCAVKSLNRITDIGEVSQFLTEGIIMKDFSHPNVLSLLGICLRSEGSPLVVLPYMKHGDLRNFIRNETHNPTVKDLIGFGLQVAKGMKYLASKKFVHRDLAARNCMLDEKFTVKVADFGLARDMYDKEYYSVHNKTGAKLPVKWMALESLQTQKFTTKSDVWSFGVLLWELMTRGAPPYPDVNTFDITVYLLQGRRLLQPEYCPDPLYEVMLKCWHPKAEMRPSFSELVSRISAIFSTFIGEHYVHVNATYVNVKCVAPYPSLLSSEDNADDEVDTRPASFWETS
Sequence of Serine/threonine-protein kinase SIK3 (Q9Y2K2 whole entry): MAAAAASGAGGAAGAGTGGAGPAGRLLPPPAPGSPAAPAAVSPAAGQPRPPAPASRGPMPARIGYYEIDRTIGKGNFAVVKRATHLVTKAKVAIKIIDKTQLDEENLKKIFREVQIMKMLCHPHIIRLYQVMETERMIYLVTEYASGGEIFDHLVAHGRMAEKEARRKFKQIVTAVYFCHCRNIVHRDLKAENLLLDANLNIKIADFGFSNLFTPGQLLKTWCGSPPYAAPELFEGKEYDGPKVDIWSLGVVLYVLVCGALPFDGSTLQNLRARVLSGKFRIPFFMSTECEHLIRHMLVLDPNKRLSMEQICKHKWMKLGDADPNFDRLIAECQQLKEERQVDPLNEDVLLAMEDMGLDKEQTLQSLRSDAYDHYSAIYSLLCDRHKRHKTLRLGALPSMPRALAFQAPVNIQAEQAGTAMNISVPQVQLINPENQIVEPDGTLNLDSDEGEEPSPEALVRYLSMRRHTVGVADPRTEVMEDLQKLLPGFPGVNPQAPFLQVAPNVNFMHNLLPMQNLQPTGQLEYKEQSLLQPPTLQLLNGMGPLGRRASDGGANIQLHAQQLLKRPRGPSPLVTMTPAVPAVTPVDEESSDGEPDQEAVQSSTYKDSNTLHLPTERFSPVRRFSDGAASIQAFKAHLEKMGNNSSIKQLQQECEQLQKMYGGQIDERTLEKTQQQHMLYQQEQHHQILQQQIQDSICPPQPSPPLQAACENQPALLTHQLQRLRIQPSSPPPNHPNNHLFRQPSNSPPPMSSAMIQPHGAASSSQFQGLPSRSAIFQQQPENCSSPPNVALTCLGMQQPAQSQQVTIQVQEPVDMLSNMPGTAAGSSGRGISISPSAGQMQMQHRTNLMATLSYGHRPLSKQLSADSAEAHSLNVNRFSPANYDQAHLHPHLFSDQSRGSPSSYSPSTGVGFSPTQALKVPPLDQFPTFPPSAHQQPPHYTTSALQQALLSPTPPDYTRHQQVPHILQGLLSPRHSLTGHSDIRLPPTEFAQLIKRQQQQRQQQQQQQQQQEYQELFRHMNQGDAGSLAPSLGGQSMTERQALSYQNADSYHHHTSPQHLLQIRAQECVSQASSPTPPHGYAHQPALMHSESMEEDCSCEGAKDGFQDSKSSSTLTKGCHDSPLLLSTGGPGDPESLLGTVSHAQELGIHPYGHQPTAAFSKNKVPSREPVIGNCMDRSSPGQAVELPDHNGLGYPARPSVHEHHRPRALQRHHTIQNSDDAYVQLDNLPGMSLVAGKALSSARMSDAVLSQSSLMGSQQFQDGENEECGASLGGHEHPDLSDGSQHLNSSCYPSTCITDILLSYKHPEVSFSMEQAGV
Sequence of MAP/microtubule affinity-regulating kinase 4 (Q96L34 whole entry): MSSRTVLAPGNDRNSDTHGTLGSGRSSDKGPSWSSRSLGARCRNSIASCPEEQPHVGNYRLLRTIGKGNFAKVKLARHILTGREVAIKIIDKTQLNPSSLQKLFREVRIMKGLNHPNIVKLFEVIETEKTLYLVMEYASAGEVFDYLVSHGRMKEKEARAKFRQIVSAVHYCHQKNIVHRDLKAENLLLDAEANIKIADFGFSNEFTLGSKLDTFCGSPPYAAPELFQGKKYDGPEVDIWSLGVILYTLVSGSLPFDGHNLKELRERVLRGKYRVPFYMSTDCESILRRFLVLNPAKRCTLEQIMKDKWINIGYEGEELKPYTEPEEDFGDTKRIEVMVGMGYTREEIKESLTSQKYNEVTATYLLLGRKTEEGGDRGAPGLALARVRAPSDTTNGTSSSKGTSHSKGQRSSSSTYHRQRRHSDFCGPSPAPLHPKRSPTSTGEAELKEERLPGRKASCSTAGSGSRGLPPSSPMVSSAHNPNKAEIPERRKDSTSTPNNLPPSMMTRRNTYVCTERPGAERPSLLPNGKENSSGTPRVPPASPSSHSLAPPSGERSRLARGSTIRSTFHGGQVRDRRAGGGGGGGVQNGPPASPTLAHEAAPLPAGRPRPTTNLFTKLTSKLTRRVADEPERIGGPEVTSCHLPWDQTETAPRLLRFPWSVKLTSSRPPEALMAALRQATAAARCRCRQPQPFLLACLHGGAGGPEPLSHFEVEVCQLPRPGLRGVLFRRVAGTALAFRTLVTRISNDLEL
Sequence of 5-azacytidine-induced protein 2 (Q9H6S1 whole entry): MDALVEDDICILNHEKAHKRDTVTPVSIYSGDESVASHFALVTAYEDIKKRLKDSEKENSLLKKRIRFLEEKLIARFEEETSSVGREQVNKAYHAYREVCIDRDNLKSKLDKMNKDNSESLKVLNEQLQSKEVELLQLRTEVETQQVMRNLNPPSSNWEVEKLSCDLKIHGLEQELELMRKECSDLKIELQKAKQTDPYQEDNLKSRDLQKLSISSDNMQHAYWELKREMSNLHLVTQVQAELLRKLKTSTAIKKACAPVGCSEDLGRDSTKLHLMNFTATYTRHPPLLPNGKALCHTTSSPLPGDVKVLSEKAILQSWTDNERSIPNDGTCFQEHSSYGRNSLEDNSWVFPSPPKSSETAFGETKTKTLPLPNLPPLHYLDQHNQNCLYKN

COc1cc2c(Oc3ccc(NS(=O)(=O)c4ccccc4C(F)(F)F)cc3F)ccnc2cc1OCCCN1CCN(C)CC1
inhibition [1]: Active
inhibition [2]: Active
inhibition [3]: Active
inhibition [4]: Active
inhibition [5]: Active
inhibition [6]: Active
inhibition [7]: Active
inhibition [8]: Active

COc1cc2c(Oc3ccc(NS(=O)(=O)c4cc(F)ccc4F)cc3F)ccnc2cc1OCCCN1CCN(C)CC1
Kd(free) [9]: 0.041 µM
Kd(free) [10]: 3.133 µM
Kd(free) [11]: 5.975 µM
Kd(free) [12]: > 6.194 µM
Activity (MDA-MB-231): 65.7%

COc1cc2c(Oc3ccc(NS(=O)(=O)c4c(F)cccc4F)cc3F)ccnc2cc1OCCCN1CCN(C)CC1
Kd(free) [13]: 0.006 µM
Kd(free) (TGF-beta receptor type-1): 0.205 µM
Kd(free) [14]: 2.09 µM
Kd(free) (LIM domain kinase 2): 2.784 µM
Kd(free) [15]: 2.982 µM
Kd(free) [16]: 3.273 µM
Kd(free) [17]: 6.928 µM
Kd(free) [18]: 7.63 µM

COc1cc2c(Oc3ccc(NS(=O)(=O)c4cc(F)ccc4F)cc3F)ccnc2cc1OCCCN1CCCC(C)C1 (stereo not drawn)
Activity [19]: Non-Toxic
Activity [20]: 40%
